Common to all, as to format: functional
In assay [1] the test system is Pseudomonas aeruginosa. The assay can be described thus: Antibacterial activity against 5 x 10^5 CFU/mL Pseudomonas aeruginosa Boston 41501 ATCC 27853 incubated for 72 hrs followed by growing of cells on trypticase soy agar plate for 24 hrs by CLSI M07-A8 broth microdilution method. A digest of the protocol:
(§1)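 After the 72 h, 37 °C Mueller-Hinton microdilution (5 × 10⁵ cfu/well, triplicate wells), 100 µl from each triplicate set is plated on trypticase soy agar and incubated 24 h. MBC is the lowest concentration giving no colonies. At least 3 repeats per organism.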

Assay [2] concerns Staphylococcus aureus. Put plainly: Antibacterial activity against 5 x 10^5 CFU/mL Staphylococcus aureus subsp. aureus ATCC 29213 incubated for 72 hrs followed by growing of cells on trypticase soy agar plate for 24 hrs by CLSI M07-A8 broth microdilution method. A digest of the protocol:
as §1

For assay [3], the system named is Enterococcus faecalis. The assay can be described thus: Antibacterial activity against 5 x 10^5 CFU/mL Enterococcus faecalis ATCC 29212 after 72 hrs by CLSI M07-A8 broth microdilution method. A digest of the protocol:
(§2)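 Broth microdilution in Mueller-Hinton broth at 37 °C. Serially diluted compound added in triplicate wells, then overnight culture diluted to about 5 × 10⁶ cfu/mL inoculum, giving 5 × 10⁵ cfu/well. Inoculum checked by serial dilution and plating. Plates incubated 72 h at 37 °C. MIC is the lowest concentration with no growth visible by eye. At least 3 repeats per organism.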

Assay [4] concerns Staphylococcus aureus. The assay can be described thus: Antibacterial activity against 5 x 10^5 CFU/mL Staphylococcus aureus subsp. aureus ATCC 29213 after 72 hrs by CLSI M07-A8 broth microdilution method. The method in brief:
as §2

The subject of assay [5] is Enterococcus faecalis. Put plainly: Antibacterial activity against 2.5 x 10^6 CFU/mL Enterococcus faecalis ATCC 29212 assessed as time required for bacterial killing at 100 uM by microscopy based bacterial killing assay.
In assay [6] the test system is Enterococcus faecalis. The assay can be described thus: Antibacterial activity against 5 x 10^5 CFU/mL Enterococcus faecalis ATCC 29212 incubated for 72 hrs followed by growing of cells on trypticase soy agar plate for 24 hrs by CLSI M07-A8 broth microdilution method. The method in brief:
as §1

Assay [7] relates to Escherichia coli. Put plainly: Antibacterial activity against 2.5 x 10^6 CFU/mL Escherichia coli ATCC 25922 assessed as time required for bacterial killing at 100 uM by microscopy based bacterial killing assay.
In assay [8] the test system is Escherichia coli. The assay can be described thus: Antibacterial activity against 5 x 10^5 CFU/mL Escherichia coli ATCC 25922 after 72 hrs by CLSI M07-A8 broth microdilution method. A digest of the protocol:
as §2

The test system of assay [9] is Pseudomonas aeruginosa. The assay can be described thus: Antibacterial activity against 5 x 10^5 CFU/mL Pseudomonas aeruginosa Boston 41501 ATCC 27853 after 72 hrs by CLSI M07-A8 broth microdilution method. The method in brief:
as §2

Assay [10] relates to Escherichia coli. Put plainly: Antibacterial activity against 5 x 10^5 CFU/mL Escherichia coli ATCC 25922 incubated for 72 hrs followed by growing of cells on trypticase soy agar plate for 24 hrs by CLSI M07-A8 broth microdilution method. The method in brief:
as §1

Assay [11] relates to Staphylococcus aureus. Put plainly: Antibacterial activity against 2.5 x 10^6 CFU/mL Staphylococcus aureus subsp. aureus ATCC 29213 assessed as time required for bacterial killing at 100 uM by microscopy based bacterial killing assay.

The values that follow come from ChEMBL document CHEMBL1817666, “Bicephalic amphiphile architecture affects antibacterial activity” (2011).

The source made the active and inactive calls. The rule behind the calls is not given here.

Consider `CCCCCCCCCCCCOc1cc(C[N+](C)(C)C)ccc1C[N+](C)(C)C`, for which the MBC in [1] was over 500 µM; in [2], 31 µM; in assay [6], 125 µM; in assay [10], 500 µM. The MIC in assay [3] (ATCC 29212, 72 h) is 125 µM; in assay [4] (ATCC 29213, 72 h), 31 µM; in [8] (ATCC 25922, 72 h), 500 µM; in assay [9] (Boston 41501 ATCC 27853, 72 h), over 500 µM. In addition, the result in [5], in [7] and in assay [11] was inactive.
In the case of “N,N,N-trimethylhexadecan-1-aminium bromide”, the MBC was over 500 µM in [1], 4 µM in [2], 4 µM in [6] and 63 µM in assay [10]. The MIC in assay [3] was 4 µM; in [4] it was 4 µM; in [8], 63 µM; in assay [9] it was over 500 µM.
On to `CCCCCCCCCCCCCCOc1c(C[N+](C)(C)C)cccc1C[N+](C)(C)C.[Br-].[Br-]`, for which the MBC in [1] amounted to 500 µM; in assay [2], 16 µM; in assay [6] it was 50 µM; in assay [10] it was 125 µM. The MIC was 50 µM in assay [3] (ATCC 29212, 72 h); 16 µM in assay [4] (ATCC 29213, 72 h); 125 µM in assay [8] (ATCC 25922, 72 h); 500 µM in [9] (Boston 41501 ATCC 27853, 72 h). In addition, the outcome in assay [5] and in assay [7] was inactive. Besides, the Time in assay [11] is 48 h.
On to `CCCCCCCCCCCCCCCCOc1cc(C[N+](C)(C)C)ccc1C[N+](C)(C)C.[Br-].[Br-]`, for which the MBC in assay [1] turned out to be 125 µM; in assay [2], 16 µM; in [6], 50 µM; in assay [10], 63 µM. The MIC in assay [3] (ATCC 29212, 72 h) worked out at 50 µM; in assay [4] (ATCC 29213, 72 h), 16 µM; in assay [8] (ATCC 25922, 72 h), 63 µM; in [9] (Boston 41501 ATCC 27853, 72 h), 125 µM. Further, in assay [5], the result was inactive. Besides, the results for the Time in assay [7] and in assay [11] were 2 h and 24 h, respectively.
Turning to `CCCCCCCCCCOc1cc(C[N+](C)(C)C)ccc1C[N+](C)(C)C`, the MBC in [1] is over 500 µM; in [2], 250 µM; in assay [6], 500 µM; in assay [10], over 500 µM. In addition, the MIC in assay [3] (ATCC 29212, 72 h) was 500 µM; in assay [4] (ATCC 29213, 72 h), 250 µM; in [8] (ATCC 25922, 72 h), over 500 µM; in [9] (Boston 41501 ATCC 27853, 72 h), over 500 µM. Moreover, the outcome in [5], in assay [7] and in assay [11] was inactive.
On to `CCCCCCCCCCCCCCOc1ccc(C[N+](C)(C)C)cc1C[N+](C)(C)C.[Br-].[Br-]`, for which the MBC in assay [1] was 125 µM; in assay [2], 6 µM; in [6] it was 16 µM; in [10], 31 µM. The MIC amounted to 16 µM in assay [3] (ATCC 29212, 72 h); 6 µM in assay [4] (ATCC 29213, 72 h); 31 µM in [8] (ATCC 25922, 72 h); 125 µM in assay [9] (Boston 41501 ATCC 27853, 72 h). Moreover, the results for the Time in assay [5], in [7] and in assay [11] were 2 h, 1 h and 1 h, respectively.
In the case of `CCCCCCCCCCCCCCOc1ccc(C[N+](C)(C)C)cc1.[Br-]`, the MBC was over 500 µM in assay [1], 6 µM in assay [2], 16 µM in assay [6] and over 500 µM in assay [10]. The MIC in assay [3] (ATCC 29212, 72 h) was 16 µM; in assay [4] (ATCC 29213, 72 h), 6 µM; in assay [8] (ATCC 25922, 72 h), over 500 µM; in [9] (Boston 41501 ATCC 27853, 72 h), over 500 µM. The Time in [5] and in [11] was 0.25 h throughout. Moreover, in assay [7], the outcome was inactive.
On to `CCCCCCCCCCCCCCOc1cc(C[N+](C)(C)C)ccc1C[N+](C)(C)C.[Br-].[Br-]`, for which the MBC in assay [1] was 250 µM; in assay [2], 16 µM; in assay [6], 31 µM; in assay [10] it was 63 µM. Besides, the MIC in assay [3] (ATCC 29212, 72 h) was 31 µM; in assay [4] (ATCC 29213, 72 h), 16 µM; in assay [8] (ATCC 25922, 72 h), 63 µM; in assay [9] (Boston 41501 ATCC 27853, 72 h), 250 µM. For the same compound, the Time in assay [5] was 48 h; in assay [7], 72 h; in assay [11], 48 h.
For `CCCCCCCCCCCCCCCCOc1cc(C[N+](C)(C)C)cc(C[N+](C)(C)C)c1.[Br-].[Br-]`, the MBC in assay [1] is 125 µM; in assay [2], 8 µM; in assay [6], 31 µM; in assay [10] it was 63 µM. The MIC in assay [3] (ATCC 29212, 72 h) was 31 µM; in assay [4] (ATCC 29213, 72 h), 8 µM; in [8] (ATCC 25922, 72 h), 63 µM; in assay [9] (Boston 41501 ATCC 27853, 72 h) it was 125 µM. Further, the Time in assay [5], in assay [7] and in assay [11] was 0.25 h throughout.
Turning to `CCCCCCCCCCCCCCOc1cc(C[N+](C)(C)C)cc(C[N+](C)(C)C)c1.[Br-].[Br-]`, the MBC is 63 µM in assay [1], 4 µM in assay [2], 31 µM in assay [6] and 31 µM in assay [10]. The MIC in [3] (ATCC 29212, 72 h) stood at 31 µM; in assay [4] (ATCC 29213, 72 h), 4 µM; in [8] (ATCC 25922, 72 h), 31 µM; in assay [9] (Boston 41501 ATCC 27853, 72 h), 63 µM. For the same compound, the values for the Time in assay [5], in [7] and in assay [11] were 0.25 h, 1 h and 0.25 h, respectively.
As for `CCCCCCCCCCCCCCCCCCOc1cc(C[N+](C)(C)C)ccc1C[N+](C)(C)C.[Br-].[Br-]`, the MBC in assay [1] was 250 µM; in [2], 16 µM; in assay [6], 31 µM; in assay [10], 63 µM. For the same compound, the MIC was 31 µM in [3] (ATCC 29212, 72 h); 16 µM in [4] (ATCC 29213, 72 h); 63 µM in assay [8] (ATCC 25922, 72 h); 250 µM in [9] (Boston 41501 ATCC 27853, 72 h). Besides, the Time worked out at 0.25 h in assay [5], 0.5 h in assay [7] and 0.25 h in [11].
`CCCCCCCCCCOc1ccc(C[N+](C)(C)C)cc1.[Br-]`: the MBC in [1] was 250 µM; in assay [2], 8 µM; in assay [6], 16 µM; in [10] it was 63 µM. For the same compound, the MIC stood at 16 µM in [3] (ATCC 29212, 72 h); 8 µM in [4] (ATCC 29213, 72 h); 63 µM in [8] (ATCC 25922, 72 h); 250 µM in assay [9] (Boston 41501 ATCC 27853, 72 h). Also, the Time in [5], in assay [7] and in assay [11] was 0.5 h throughout.
On to `CCCCCCCCCCCCOS(=O)(=O)[O-].[Na+]` [SODIUM LAURYL SULFATE], for which the MBC in assay [1] is over 500 µM; in assay [2] it was 250 µM; in [6], 500 µM; in [10], over 500 µM. The MIC in assay [3] (ATCC 29212, 72 h) was 500 µM; in assay [4] (ATCC 29213, 72 h) it was 250 µM; in assay [8] (ATCC 25922, 72 h), over 500 µM; in assay [9] (Boston 41501 ATCC 27853, 72 h), over 500 µM.
As for `CCCCCCCCCCCC[N+](C)(C)C`, the MBC was over 500 µM in [1], 63 µM in [2], 125 µM in assay [6] and 250 µM in assay [10]. In addition, the MIC is 125 µM in assay [3] (ATCC 29212, 72 h); 63 µM in assay [4] (ATCC 29213, 72 h); 250 µM in assay [8] (ATCC 25922, 72 h); over 500 µM in assay [9] (Boston 41501 ATCC 27853, 72 h).
Take `CCCCCCCCCCCCCCOc1cccc(C[N+](C)(C)C)c1C[N+](C)(C)C.[Br-].[Br-]`: the MBC came to 125 µM in assay [1], 6 µM in assay [2], 31 µM in assay [6] and 63 µM in assay [10]. For the same compound, the MIC in assay [3] (ATCC 29212, 72 h) worked out at 31 µM; in assay [4] (ATCC 29213, 72 h) it was 6 µM; in assay [8] (ATCC 25922, 72 h), 63 µM; in assay [9] (Boston 41501 ATCC 27853, 72 h), 125 µM. For the same compound, the values for the Time in [5], in [7] and in [11] were 24 h, 0.5 h and 1 h, respectively.
